Data as given in article PMC6387599 (Drug Design, Development and Therapy, 2019).

Columns and labels:
[1] = Equilibrium solubility in distilled water; type: physicochemical; conditions: 25°C, 72 hours
In short: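 Supernatant sampled at 0, 12, 24, 36, 48, 60 and 72 h and passed through a 0.45-µm filter. Concentration measured by HPLC at 242 nm, 30°C, 1.0 mL/min. Mobile phase was methanol or acetonitrile with phosphate buffer (pH 8.0 or 7.4; 70:30 or 80:20 v/v), depending on compound.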

[2] = test system: IL-6 production in LPS-induced A549 cells; test: Inhibition of IL-6 production; type: cell-based; conditions: Homo sapiens, A549, 24 h, read-out: inhibitory rate on IL-6
In short: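 A549 cells preincubated 1 h with test compound (10^-11–10^-6 M), then stimulated with LPS-EB (5 µL of 10 µg/mL solution) for 24 h. IL-6 in supernatants measured by ELISA, read at 450 nm. Inhibitory rate of IL-6 production calculated; IC50 from dose–response curves; n=3, mean ± SD.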

xylene-induced ear edema = test: Xylene-induced ear edema test; type: in vivo; conditions: mice, intraperitoneal, equivalent to 200 μg/kg Bud, 1 hour before xylene
In short: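 Male Kunming mice (20–25 g), n=10 per group, dosed intraperitoneally (0.1 mL/10 g body weight) with test compound at a dose equivalent to 200 µg/kg budesonide; vehicle 2% DMSO. After 1 h, 20 µL xylene applied to right ear, left ear untreated. Killed 1 h later; 6-mm ear discs weighed. Edema = right minus left ear weight. Analysed by one-way ANOVA with Fisher's LSD; mean ± SD.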

In the case of CCCC1O[C@@H]2C[C@H]3[C@@H]4CCC5=CC(=O)C=C[C@]5(C)[C@H]4[C@@H](O)C[C@]3(C)[C@]2(C(=O)CO)O1 (stereo partly drawn) [Bud, budesonide], the equilibrium solubility [1] is reported as 0.0022 g/100 g water, the inhibition at 0.001 µM [2] is reported as > 50% and the “inhibition of ear edema” value (xylene-induced ear edema) is reported as 17.19%.
